# From PubChem BioAssay AID504383 (The Scripps Research Institute Molecular Screening Center, 2011)
# In all, about 2,500 compounds went through this assay and about 1,200 (48%) were called active. So high a share suggests a set chosen from earlier hits. The list shows a part of the results. A number with no mark means an inactive call.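 Rule for the calls: active = mean activation above the low control average plus 3 SD, as set in the primary screen (cut at about 12% in these data); inactive = the rest.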
# Target: Troponin I, cardiac muscle (Homo sapiens) + Troponin T, cardiac muscle (Homo sapiens) + Troponin C, slow skeletal and cardiac muscles (Homo sapiens) (UniProt P19429+P45379+P63316)
# Experiment: calcium sensitizers of cardiac thin filaments – biochemical, IANBD-TnC fluorescence, triplicate, confirmation (AID 504383);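 note: 0% = DMSO at 0.472 mM calcium and 100% = DMSO at 2.9 mM calcium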
# Conditions: IANBD-labeled cardiac RTF, Ca2+ sensitivity fluorescence; at 7.2 µM; active compounds read high; scaled from EC20 to saturating calcium; tested at EC20 calcium, 0.472 mM
# Outline: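 Test system: labelled regulated thin filament protein complex. Dosing: single nominal compound dose of 7.2 µM. Benchmarks: EC20 and EC100 calcium wells. Read-out basis: fluorescence gain scaled between EC20 and EC100 calcium controls. Probe or stimulus: submaximal calcium at 0.472 mM (EC20). Technique: fluorescence. Times: 15 min compound exposure, 25 °C.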
row,Structure (SMILES),activation
1,CC(Sc1nc2ncc(Cl)cc2[nH]1)C(=O)Nc1ccc(C(N)=O)cc1 (configuration not stated),1.26%
2,O=C(CS(=O)(=O)c1cn(Cc2ccc(F)cc2)c2ccccc12)N1CCOCC1,1.62%
3,CC(=O)Oc1ccc(N2C(=O)C3C(C2=O)C(C(=O)c2ccc(Cl)cc2)N2CCCC32)cc1 (configuration not stated),77.4% (active)
4,CC(=O)c1sc2nc(-c3cccs3)cc(C(F)(F)F)c2c1N,-0.48%
5,O=C(NCc1ccccc1)C1(c2cccc(F)c2)CCCC1,6.54%
6,CCc1ccc(C(=O)NNC(=O)c2cccc(N3C(=O)CCC3=O)c2)cc1,34.6% (active)
7,C[C@H](CO)N1C[C@H](C)[C@@H](CN(C)Cc2ccncc2)Oc2c(NC(=O)c3ccncc3)cccc2C1=O,16.5% (active)
8,O=C(NCc1ccco1)C1Cc2ccccc2CN1C(=O)c1ccco1 (configuration not stated),2880% (active)
9,COc1c(O)cccc1-c1nnn(CCC(=O)OCC(=O)c2ccccc2)n1,53.4% (active)
10,CSc1nc2c(c(=O)[nH]c(=O)n2C)n1CCCc1ccccc1,3.83%
11,Cc1ccc(-c2csc(NC(=O)CSc3nc4ccccc4o3)n2)cc1,2.75%
12,Nc1c(C(=O)C2CC2)sc2nc(-c3cccs3)cc(C(F)(F)F)c12,18.1% (active)
13,CCc1ccc(C2C(C#N)=C(N)SC(N)=C2C#N)s1,9.19%
14,CCCNC(=S)N1CCC(NC(=O)C23CC4CC(CC(C4)C2)C3)CC1,8.77%
15,CCCS(=O)(=O)N1CCC(C(=O)NCCCN2CCC(Cc3ccccc3)CC2)CC1,6.98%
16,CC(=O)NN1C(=O)/C(=C\c2ccc(O)cc2)SC1=S,12.5% (active)
17,NC(=O)c1cc2ccc(O)cc2oc1=NCc1ccccc1,6.57%
18,CCOC(=O)CN1C(=O)S/C(=C/C=C/c2ccc(N(C)C)cc2)C1=O,3.71%
19,Cc1ccc(C2C3CN(C(C)C)CC=C3C(C#N)=C(N)C2(C#N)C#N)cc1 (configuration not stated),9.22%
20,COc1cc2c3nnc(-c4ccc(F)cc4)c-3cn(Cc3cccc(C)c3)c2cc1OC,11.1%
21,COC(=O)CCC(=O)OC1(C)C(=O)C=C2C=C(C3CC3)N(c3cccc(C#N)c3)C=C2C1=O (configuration not stated),0.81%
22,COc1ccc(C(=O)Nn2cnc3scc(-c4cccs4)c3c2=O)c(O)c1,29.8% (active)
23,CCOC(=O)/C(=N\Nc1ccc(C(C)=O)cc1)c1csc(Nc2ccccc2)n1,11.1%

row,Structure (SMILES),activation
1,COC(=O)C(=N/Nc1ccccc1C(=O)OC)/C(C)=N/O,35.7% (active)
2,N#Cc1cc(C(=O)c2ccccc2O)cn(-c2nccs2)c1=O,45.5% (active)
3,CCN1/C(=C/c2ccc3cc(C)ccc3[n+]2CC)Sc2ccc3sccc3c21,11.7% (active)
4,COc1ccccc1C(=O)Nc1ccc(OC(C)C(=O)N2CCOCC2)cc1 (configuration not stated),2020% (active)
5,CCCC(=O)Nc1ccc(-c2cnc(-c3ccc(NC(=O)CCC)cc3)nc2)cc1,13.5% (active)
6,COCCCN1C(=O)/C(=C/c2ccc(CNS(=O)(=O)c3ccccc3)o2)C(C(=O)OC)=C1C,8.19%
7,COc1ccc(C2(CNC(C)=O)CCCC2)cc1OC,3.15%
8,CCOC(=O)c1ccc(-c2c(-c3ccc4c(c3)OCO4)noc2C)cc1F,12% (active)
9,O=C(CC1CCCC1)N1CCN(S(=O)(=O)c2ccccc2)CC1,3.96%
10,COc1ccc(/C=N/NC(=O)c2cccnc2)cc1CN1CCOCC1,36.1% (active)
11,O=C(O)c1cc(Cl)ccc1-c1ccc(/C=C/c2cc(C(F)(F)F)[nH]c(=O)n2)o1,56.3% (active)
12,Cc1occc1C(=O)N=Nc1c(O)n(C)c2ccccc12,15.2% (active)
13,Cc1cc(-n2c(=O)c(C#N)cc3c(=O)n4ccccc4nc32)no1,14.7% (active)
14,CCc1cccc2cc3c(N)c(C(=O)Nc4ccc(S(=O)(=O)N5CCCC5)cc4)sc3nc12,24.8% (active)
15,C/C(=N/NC(=O)CNC(=O)Cc1ccccc1)c1ccco1,5.62%
16,COc1ccc(CCNc2cc(C)[nH]c(=O)c2)cc1OC,5.18%
17,O=C(c1ccc([N+](=O)[O-])cc1[N+](=O)[O-])n1cnc2ccccc21,-1.33%
18,CC(=O)N(C(C)=O)N1C(=O)c2cccc3c(N4CCOCC4)ccc(c23)C1=O,10.5%
19,CCN1C(=S)N[C@@H](CCc2ccccc2)[C@H](C(=O)OC)[C@H]1C,57.4% (active)
20,COc1ccc(N(CC(=O)Nc2ccccc2C(=O)NCC(C)C)S(C)(=O)=O)cc1,4.96%
21,COc1ccc(N(C)S(=O)(=O)c2ccc(Cl)c(C(=O)NCCc3ccc(Cl)cc3)c2)cc1,89% (active)
22,CC1(C)NC(=O)N(CCCCOc2ccc(Cl)cc2)C1=O,0.92%
23,CN(C)c1ccc(/C=C2\SC(=O)N(CCc3nnc(N)s3)C2=O)cc1,5.55%

row,Structure (SMILES),activation
1,Cc1ccc(N=Nc2c(O)n(CN3CCOCC3)c3ccccc23)cc1,35.8% (active)
2,CCN(c1ccc(N=Cc2c(O)n(Cc3ccc(OC)cc3)c(=O)c3ccccc23)cc1)C(C)C,9.81%
3,Cc1ccc(C)c(OCCN2C(=O)NC3(CCc4ccccc4C3)C2=O)c1 (configuration not stated),2.13%
4,Cc1ccc(/C=C2\Oc3c(ccc(O)c3CN3CCN(CCO)CC3)C2=O)cc1,34.7% (active)
5,O=C(CSc1ccc(Cl)cc1)Nc1cccc(NC(=O)c2ccco2)c1,9.78%
6,N=C1/C(=C\c2coc3ccc(O)cc3c2=O)C(=O)N=C2SC=CN12,5.99%
7,COc1cccc(C2CC(c3ccccc3)n3ncnc3N2)c1 (configuration not stated),19.8% (active)
8,CN(C)CCN(C)Cc1c2ccccc2c(CN(C)CCN(C)C)c2ccccc12,27.7% (active)
9,CCN(CC)c1ccc2cc(-c3nnc(-c4ccncc4)o3)c(=O)oc2c1,18.1% (active)
10,CCN1C(=O)c2cccc3c(N)ccc(c23)C1=O,5.33%
11,CC1CCCCC1NS(=O)(=O)CCNC(=O)c1ccccc1 (configuration not stated),1.54%
12,COC(=O)c1cc(-c2cccc(OC)c2)n[nH]1,16.6% (active)
13,O=C(COC(=O)C1CC2C=CC1C2)Nc1cccc(S(=O)(=O)N2CCCCCC2)c1 (configuration not stated),5.75%
14,COc1cccc(OCCCn2cc(/C=C3/C(=N)N4C=C(C)SC4=NC3=O)c3ccccc32)c1,9.3%
15,O=C/C(=C\Nc1ccc(S(=O)(=O)CCO)cc1)c1nc2cc(Cl)ccc2o1,65% (active)
16,CCn1c(CNc2ccc(C(=O)O)cc2)nc2ccccc21,-2.9%
17,COc1ccc(C2CC(c3ccncc3)=NN2c2ccc(S(N)(=O)=O)cc2)cc1 (configuration not stated),13.1% (active)
18,COc1ccc(S(=O)(=O)N2CCSC2)cc1C,2.98%
19,CN1CC=C2C(C#N)=C(N)C(C#N)(C#N)[C@H](c3cccs3)[C@H]2C1,13.3% (active)
20,COc1ccc2c(CC(=O)N[C@@H](Cc3c[nH]c4ccccc34)C(=O)O)cc(=O)oc2c1,16.7% (active)
21,Cc1c(N=C2N=C(NC(=O)Nc3ccc(Cl)cc3)c3ccccc32)c(=O)n(-c2ccccc2)n1C,58.8% (active)
22,CC(C)CN1CCC(C(=O)N2CCN(c3ccccc3F)CC2)CC1,4.79%
23,O=C(CNC(=O)C12CC3CC(CC(C3)C1)C2)OCC(=O)N1CCCCC1,11.6%

row,Structure (SMILES),activation
1,COC(=O)C1CSc2[nH]c(=O)sc2C1c1ccccc1 (configuration not stated),8.86%
2,CN1CC[C@@H]2C(=O)N3CCc4ccc(Br)cc4[C@@H]3C[C@@H]21,10.5%
3,CC(C)(C)OC(=O)[C@H](Cc1ccccc1)NC(=O)c1nc[nH]c1C(=O)NCc1ccccc1,25.1% (active)
4,Cc1ccc(Cn2c(O)c(N=NC(=S)Nc3ccccc3F)c3cc(S(=O)(=O)N4CCOCC4)ccc32)cc1,17.5% (active)
5,C=CCn1cccc(C(=O)Nc2ccc(OC)c(Cl)c2)c1=O,7.57%
6,CC(=O)NC(Cc1ccc(F)c(F)c1)C(=O)NC1CCN(S(=O)(=O)c2ccc(C)cc2)CC1 (configuration not stated),6.59%
7,COc1ccccc1N1C(=O)c2cccc3c(N(C)CCO)ccc(c23)C1=O,7.87%
8,CN1C(=O)c2cccc3c(N)ccc(c23)C1=O,5.53%
9,O=C(Nc1ccc(S(=O)(=O)Nc2ncccn2)cc1)c1nn(Cc2ccccc2)c(=O)c2ccccc12,736% (active)
10,O=C(C1=C(O)C(=O)N(c2nccs2)C1c1ccccc1)c1cc2ccccc2o1 (configuration not stated),5.32%
11,O=C(CSc1nc2ccccc2s1)NNC(=S)Nc1ccccc1,482% (active)
12,O=C1S/C(=C\c2ccc(N3CCOCC3)o2)C(=O)N1Cc1ccc(F)cc1,3.92%
13,COc1ccc(/C=C2\SC(=S)N(CCCC(=O)Nc3ccccn3)C2=O)cc1OC,9.09%
14,CCOc1ccccc1N1CCN(CC(=O)c2c(N)n(C)c(=O)n(C)c2=O)CC1,14.9% (active)
15,O=C1/C(=C/c2c[nH]c3ccccc23)CCC/C1=C\c1c[nH]c2ccccc12,7.19%
16,CC(/C=C/c1ccc(N(C)C)cc1)=N/N=C1/NC(=O)CC(C(=O)Nc2ccc(Cl)cc2)S1 (configuration not stated),14.4% (active)
17,O=C(c1cn(-c2ccccc2)nc1-c1ccc(Br)cc1)N1CCOCC1,16.9% (active)
18,O=S(=O)(c1ccccc1Cl)N1CCC(Cc2ccccc2)CC1,10.4%
19,Cc1ccc(CNC(=O)c2ccc(S(=O)(=O)N3CCCCC3)cc2)cc1,6.31%
20,O=C(CSc1n[nH]c(-c2cccs2)n1)N1CCOCC1,3.55%
21,CCn1c(C)c(CCC(=O)O)c(=O)n2nc(-c3ccccc3OC)cc12,11.7% (active)
22,Fc1ccc(-c2nnc(-c3ccc(Cl)cc3Cl)o2)cc1,54% (active)
23,CCN1/C(=C/c2ccc3cc(C)ccc3[n+]2CC)Sc2cc(C)ccc21,2.46%
